Assay results published in ChEMBL document CHEMBL3627597, “Synthesis of Fluorine-Containing Phosphodiesterase 10A (PDE10A) Inhibitors and the In Vivo Evaluation of F-18 Labeled PDE10A PET Tracers in Rodent and Nonhuman Primate” (J Med Chem, 2015).

Legend:
Homo sapiens [1] = species on record: Homo sapiens; assay: Selectivity ratio of IC50 for recombinant human PDE4A to IC50 for recombinant human PDE10A
[2] = target: 3',5'-cyclic-AMP phosphodiesterase 4B (Homo sapiens, UniProt Q07343); assay: Inhibition of recombinant human PDE4B assessed as reduction of [3H]-cAMP hydrolysis preincubated for 5 mins followed by [3H]-cAMP addition measured after 20 mins by scintillation proximity assay
Procedure, shortened: (§1)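 Recombinant human PDE with [3H]cAMP scintillation proximity assay. Enzyme used at a level within the linear range. Inhibitor (DMSO serial dilutions) plus enzyme held 5 min on ice, then [3H]cAMP added at 1/3 Km (1.48 kBq/mL), 20 min on ice (~30% turnover). Stopped with yttrium silicate SPA beads; settled 1.5 h at rt and counted. IC50 from one-site nonlinear fit, at least two independent runs, ± SD.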

Homo sapiens [3] = species on record: Homo sapiens; assay: Selectivity ratio of IC50 for recombinant human PDE3B to IC50 for recombinant human PDE10A
Homo sapiens [4] = species on record: Homo sapiens; assay: Selectivity ratio of IC50 for recombinant human PDE4B to IC50 for recombinant human PDE10A
[5] = target: 3',5'-cyclic-AMP phosphodiesterase 4A (Homo sapiens, UniProt P27815); assay: Inhibition of recombinant human PDE4A assessed as reduction of [3H]-cAMP hydrolysis preincubated for 5 mins followed by [3H]-cAMP addition measured after 20 mins by scintillation proximity assay; procedure, shortened: as §1
Homo sapiens [6] = species on record: Homo sapiens; assay: Selectivity ratio of IC50 for recombinant human PDE3A to IC50 for recombinant human PDE10A
[7] = target: cGMP-inhibited 3',5'-cyclic phosphodiesterase 3B (Homo sapiens, UniProt Q13370); assay: Inhibition of recombinant human PDE3B assessed as reduction of [3H]-cAMP hydrolysis preincubated for 5 mins followed by [3H]-cAMP addition measured after 20 mins by scintillation proximity assay; procedure, shortened: as §1
[8] = target: cGMP-inhibited 3',5'-cyclic phosphodiesterase 3A (Homo sapiens, UniProt Q14432); assay: Inhibition of recombinant human PDE3A assessed as reduction of [3H]-cAMP hydrolysis preincubated for 5 mins followed by [3H]-cAMP addition measured after 20 mins by scintillation proximity assay; procedure, shortened: as §1
[9] = target: cAMP and cAMP-inhibited cGMP 3',5'-cyclic phosphodiesterase 10A (Homo sapiens, UniProt Q9Y233); assay: Inhibition of recombinant human PDE10A assessed as reduction of [3H]-cAMP hydrolysis preincubated for 5 mins followed by [3H]-cAMP addition measured after 20 mins by scintillation proximity assay; procedure, shortened: as §1
cAMP and cAMP-inhibited cGMP 3',5'-cyclic phosphodiesterase 10A, sequence (Q9Y233 whole entry): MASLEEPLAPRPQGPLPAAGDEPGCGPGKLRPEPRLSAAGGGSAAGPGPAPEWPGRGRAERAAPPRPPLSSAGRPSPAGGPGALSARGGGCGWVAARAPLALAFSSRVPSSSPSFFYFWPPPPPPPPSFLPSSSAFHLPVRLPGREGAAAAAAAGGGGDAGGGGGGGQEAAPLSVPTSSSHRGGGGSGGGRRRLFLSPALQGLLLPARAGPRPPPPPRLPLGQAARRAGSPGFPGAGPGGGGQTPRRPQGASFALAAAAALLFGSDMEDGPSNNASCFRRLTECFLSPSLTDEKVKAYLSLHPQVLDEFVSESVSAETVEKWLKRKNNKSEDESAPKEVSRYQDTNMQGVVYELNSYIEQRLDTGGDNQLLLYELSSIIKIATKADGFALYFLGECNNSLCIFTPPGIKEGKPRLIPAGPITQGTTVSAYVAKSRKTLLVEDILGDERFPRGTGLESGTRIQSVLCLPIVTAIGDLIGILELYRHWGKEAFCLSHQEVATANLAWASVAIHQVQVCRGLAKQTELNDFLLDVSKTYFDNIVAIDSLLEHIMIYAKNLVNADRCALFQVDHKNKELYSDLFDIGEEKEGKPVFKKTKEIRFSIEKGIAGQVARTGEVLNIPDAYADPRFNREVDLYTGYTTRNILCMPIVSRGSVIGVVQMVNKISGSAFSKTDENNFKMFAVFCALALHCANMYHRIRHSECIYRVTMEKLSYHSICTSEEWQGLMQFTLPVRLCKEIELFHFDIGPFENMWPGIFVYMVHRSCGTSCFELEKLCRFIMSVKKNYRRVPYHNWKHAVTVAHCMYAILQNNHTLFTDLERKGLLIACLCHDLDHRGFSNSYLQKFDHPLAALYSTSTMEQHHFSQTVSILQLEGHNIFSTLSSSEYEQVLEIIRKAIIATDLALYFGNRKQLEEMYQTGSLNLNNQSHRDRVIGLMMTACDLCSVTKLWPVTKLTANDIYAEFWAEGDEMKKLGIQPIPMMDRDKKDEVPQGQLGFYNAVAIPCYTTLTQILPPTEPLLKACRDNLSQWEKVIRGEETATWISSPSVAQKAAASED

cGMP-inhibited 3',5'-cyclic phosphodiesterase 3A, sequence (Q14432 whole entry): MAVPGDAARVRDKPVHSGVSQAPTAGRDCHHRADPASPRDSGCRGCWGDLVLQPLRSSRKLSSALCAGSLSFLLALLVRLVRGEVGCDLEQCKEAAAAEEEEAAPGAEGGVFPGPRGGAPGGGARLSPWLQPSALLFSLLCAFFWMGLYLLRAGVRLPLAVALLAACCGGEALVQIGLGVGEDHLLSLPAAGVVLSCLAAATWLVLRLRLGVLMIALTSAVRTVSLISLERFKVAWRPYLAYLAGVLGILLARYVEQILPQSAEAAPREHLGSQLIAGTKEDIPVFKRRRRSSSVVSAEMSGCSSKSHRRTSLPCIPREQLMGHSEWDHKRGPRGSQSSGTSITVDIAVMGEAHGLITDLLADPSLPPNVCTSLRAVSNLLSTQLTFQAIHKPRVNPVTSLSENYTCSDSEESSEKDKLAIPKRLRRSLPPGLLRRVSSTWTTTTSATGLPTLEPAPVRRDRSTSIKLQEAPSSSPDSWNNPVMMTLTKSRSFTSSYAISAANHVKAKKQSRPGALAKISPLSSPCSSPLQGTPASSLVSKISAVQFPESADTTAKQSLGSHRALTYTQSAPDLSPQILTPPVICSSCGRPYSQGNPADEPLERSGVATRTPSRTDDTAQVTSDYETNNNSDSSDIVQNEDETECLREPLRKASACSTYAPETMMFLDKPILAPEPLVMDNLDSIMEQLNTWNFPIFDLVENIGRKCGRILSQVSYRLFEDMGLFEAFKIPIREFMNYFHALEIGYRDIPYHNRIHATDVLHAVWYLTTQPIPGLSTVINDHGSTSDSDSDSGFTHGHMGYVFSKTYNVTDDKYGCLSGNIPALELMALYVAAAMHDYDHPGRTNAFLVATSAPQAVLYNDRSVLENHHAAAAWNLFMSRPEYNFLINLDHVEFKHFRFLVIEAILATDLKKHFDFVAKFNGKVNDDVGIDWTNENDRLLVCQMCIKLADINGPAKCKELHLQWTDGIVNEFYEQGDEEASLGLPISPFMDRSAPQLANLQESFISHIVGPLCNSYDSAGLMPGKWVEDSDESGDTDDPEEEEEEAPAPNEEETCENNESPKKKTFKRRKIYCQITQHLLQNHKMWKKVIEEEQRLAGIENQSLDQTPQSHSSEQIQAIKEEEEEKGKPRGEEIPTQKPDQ
cGMP-inhibited 3',5'-cyclic phosphodiesterase 3B, sequence (Q13370 whole entry): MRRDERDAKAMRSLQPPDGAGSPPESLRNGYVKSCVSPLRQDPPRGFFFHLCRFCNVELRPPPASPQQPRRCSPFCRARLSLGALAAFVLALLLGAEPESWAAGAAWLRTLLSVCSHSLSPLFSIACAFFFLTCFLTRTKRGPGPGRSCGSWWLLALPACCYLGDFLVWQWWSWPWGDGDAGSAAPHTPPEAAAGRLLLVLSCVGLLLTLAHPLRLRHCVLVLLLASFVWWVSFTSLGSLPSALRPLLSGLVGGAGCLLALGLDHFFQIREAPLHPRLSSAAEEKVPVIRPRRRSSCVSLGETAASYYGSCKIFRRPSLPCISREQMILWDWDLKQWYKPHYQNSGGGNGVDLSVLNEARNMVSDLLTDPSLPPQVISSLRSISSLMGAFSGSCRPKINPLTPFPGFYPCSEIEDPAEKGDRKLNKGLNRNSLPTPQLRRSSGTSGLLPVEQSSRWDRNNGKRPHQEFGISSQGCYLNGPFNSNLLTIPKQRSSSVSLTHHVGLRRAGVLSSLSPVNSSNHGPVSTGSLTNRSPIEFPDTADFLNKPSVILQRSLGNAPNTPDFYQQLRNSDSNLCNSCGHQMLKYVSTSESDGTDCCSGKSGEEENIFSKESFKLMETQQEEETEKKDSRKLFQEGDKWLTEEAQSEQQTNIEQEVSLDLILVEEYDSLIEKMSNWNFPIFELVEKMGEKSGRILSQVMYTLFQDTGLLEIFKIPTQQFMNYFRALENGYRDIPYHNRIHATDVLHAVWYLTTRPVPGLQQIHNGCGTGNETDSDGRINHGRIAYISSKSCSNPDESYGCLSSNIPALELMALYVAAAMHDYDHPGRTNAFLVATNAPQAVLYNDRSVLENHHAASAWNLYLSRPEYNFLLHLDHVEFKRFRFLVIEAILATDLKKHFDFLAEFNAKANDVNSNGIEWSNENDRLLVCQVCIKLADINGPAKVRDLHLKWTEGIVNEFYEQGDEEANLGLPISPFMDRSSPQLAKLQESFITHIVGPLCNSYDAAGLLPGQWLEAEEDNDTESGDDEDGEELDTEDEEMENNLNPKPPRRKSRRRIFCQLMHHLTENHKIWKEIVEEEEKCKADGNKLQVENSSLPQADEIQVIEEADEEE
3',5'-cyclic-AMP phosphodiesterase 4A, sequence (P27815 whole entry): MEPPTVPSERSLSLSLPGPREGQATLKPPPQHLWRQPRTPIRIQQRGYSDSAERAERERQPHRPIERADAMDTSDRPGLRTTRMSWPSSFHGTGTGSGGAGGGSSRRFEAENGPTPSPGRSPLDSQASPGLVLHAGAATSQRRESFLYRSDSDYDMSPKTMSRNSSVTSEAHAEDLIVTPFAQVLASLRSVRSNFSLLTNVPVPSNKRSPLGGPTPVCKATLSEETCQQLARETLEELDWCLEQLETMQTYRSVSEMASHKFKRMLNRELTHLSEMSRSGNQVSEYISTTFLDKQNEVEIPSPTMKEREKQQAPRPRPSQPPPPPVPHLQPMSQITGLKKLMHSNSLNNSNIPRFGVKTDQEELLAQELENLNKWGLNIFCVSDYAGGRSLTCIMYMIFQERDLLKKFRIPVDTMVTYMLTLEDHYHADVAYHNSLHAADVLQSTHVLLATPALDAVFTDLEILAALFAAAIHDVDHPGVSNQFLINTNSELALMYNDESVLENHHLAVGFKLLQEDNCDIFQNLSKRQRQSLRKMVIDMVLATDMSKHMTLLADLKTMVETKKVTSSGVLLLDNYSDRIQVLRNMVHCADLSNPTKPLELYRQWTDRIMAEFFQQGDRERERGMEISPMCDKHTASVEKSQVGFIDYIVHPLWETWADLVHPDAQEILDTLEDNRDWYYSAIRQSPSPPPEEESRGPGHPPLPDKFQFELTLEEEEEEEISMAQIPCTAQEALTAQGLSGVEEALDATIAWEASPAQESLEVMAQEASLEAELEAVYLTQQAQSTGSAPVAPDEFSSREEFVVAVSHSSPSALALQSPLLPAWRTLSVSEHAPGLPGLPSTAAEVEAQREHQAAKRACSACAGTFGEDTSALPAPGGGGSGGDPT
3',5'-cyclic-AMP phosphodiesterase 4B, sequence (Q07343 whole entry): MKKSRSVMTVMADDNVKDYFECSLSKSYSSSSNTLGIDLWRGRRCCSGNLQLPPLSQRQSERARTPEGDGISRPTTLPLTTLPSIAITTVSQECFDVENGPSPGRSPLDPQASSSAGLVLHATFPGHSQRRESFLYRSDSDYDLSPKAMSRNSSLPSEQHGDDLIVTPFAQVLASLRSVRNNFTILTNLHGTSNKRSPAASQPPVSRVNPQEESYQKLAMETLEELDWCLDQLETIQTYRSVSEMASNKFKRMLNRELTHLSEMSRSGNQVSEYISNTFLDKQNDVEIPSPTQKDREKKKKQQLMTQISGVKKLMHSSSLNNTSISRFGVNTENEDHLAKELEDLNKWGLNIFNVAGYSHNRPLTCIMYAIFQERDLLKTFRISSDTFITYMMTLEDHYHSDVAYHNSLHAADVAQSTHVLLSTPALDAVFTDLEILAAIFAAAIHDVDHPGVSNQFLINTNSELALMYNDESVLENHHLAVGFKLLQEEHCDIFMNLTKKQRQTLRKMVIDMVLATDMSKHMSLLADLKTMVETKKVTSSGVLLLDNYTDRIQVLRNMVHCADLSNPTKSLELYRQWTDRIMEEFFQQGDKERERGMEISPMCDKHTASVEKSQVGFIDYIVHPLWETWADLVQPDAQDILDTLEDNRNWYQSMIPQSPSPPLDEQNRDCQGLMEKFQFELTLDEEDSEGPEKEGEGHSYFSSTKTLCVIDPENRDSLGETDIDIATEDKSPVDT

Row | SMILES | Ratio IC50 (Homo sapiens [1]) | IC50 [2] | Ratio IC50 (Homo sapiens [3]) | Ratio IC50 (Homo sapiens [4]) | IC50 [5] | Ratio IC50 (Homo sapiens [6]) | IC50 [7] | IC50 [8] | IC50 [9]
1 | Cn1cc(-c2ccncc2)c(-c2ccc(OCc3cc(OCCOCCOCCF)c4ccccc4n3)cc2)n1 | > 210 | 1.58 µM | > 210 | > 210 | 1.57 µM | > 210 | 61.9 µM | 116 µM | 0.00024 µM
2 | Cn1cc(-c2ccncc2)c(-c2ccc(OCc3cc(NCCF)c4ccccc4n3)cc2)n1 | > 210 | 4.8 µM | > 210 | > 210 | 5.97 µM | > 210 | 3.48 µM | 3.74 µM | 0.00052 µM
3 | Cn1cc(-c2ccncc2)c(-c2ccc(OCc3cc(OCCF)c4ccccc4n3)cc2)n1 | > 210 | 1.77 µM | > 210 | > 210 | 1.01 µM | > 210 | 7.76 µM | 29.5 µM | 0.00032 µM
4 | Cn1ncc(-c2ccncc2)c1-c1ccc(OCc2ccc3cc(F)ccc3n2)cc1 | > 210 | 0.76 µM | > 210 | > 210 | 9.73 µM | > 210 | 151 µM | 111 µM | 0.00076 µM
5 | Cn1ncc(-c2ccncc2)c1-c1ccc(OCc2cc(COCCF)c3ccccc3n2)cc1 | > 210 | 4.24 µM | > 210 | > 210 | 4.77 µM | > 210 | > 1000 µM | 306 µM | 0.00112 µM
6 | Cn1ncc(-c2ccncc2)c1-c1ccc(OCc2cc(OCCOCCOCCOCCF)c3ccccc3n2)cc1 | > 210 | 1.73 µM | > 210 | > 210 | 15 µM | > 210 | 28.1 µM | 58.7 µM | 0.0003 µM
7 | Cn1ncc(-c2ccncc2)c1-c1ccc(OCc2cc(NCCF)c3ccccc3n2)cc1 | > 210 | 1.59 µM | > 210 | > 210 | 12.4 µM | > 210 | 38.3 µM | 78.8 µM | 0.00037 µM
8 | Cn1cc(-c2ccncc2)c(-c2ccc(OCc3nc4ccccc4cc3OCCF)cc2)n1 | > 210 | 1.04 µM | > 210 | > 210 | 1.76 µM | > 210 | 19.9 µM | 25.9 µM | 0.00026 µM
9 | Cn1cc(-c2ccncc2)c(-c2ccc(OCc3ccc4cc(OCCF)ccc4n3)cc2)n1 | > 210 | – | > 210 | > 210 | – | > 210 | – | – | 0.0335 µM
10 | Cn1cc(-c2ccncc2)c(-c2ccc(OCc3cc(F)c4ccccc4n3)cc2)n1 | > 210 | 6.42 µM | > 210 | > 210 | 8.35 µM | > 210 | 103 µM | 199 µM | 0.00071 µM
11 | Cn1cc(-c2ccncc2)c(-c2ccc(OCc3cc(COCCF)c4ccccc4n3)cc2)n1 | > 210 | 1.77 µM | > 210 | > 210 | 2.22 µM | > 210 | 4.55 µM | 4.07 µM | 0.00065 µM
12 | Cn1cc(-c2ccncc2)c(-c2ccc(OCc3cc(-n4cc(CCF)nn4)c4ccccc4n3)cc2)n1 | > 210 | 18.3 µM | > 210 | > 210 | 1.57 µM | > 210 | 3.56 µM | 4.51 µM | 0.00307 µM
13 | Cn1cc(-c2ccncc2)c(-c2ccc(OCc3ccc4cc(F)ccc4n3)cc2)n1 | > 210 | 2.55 µM | > 210 | > 210 | 2.33 µM | > 210 | 23.9 µM | 38.5 µM | 0.00029 µM
14 | Cn1cc(-c2ccncc2)c(-c2ccc(OCc3ccc4cc(CF)ccc4n3)cc2)n1 | > 210 | – | > 210 | > 210 | – | > 210 | – | – | > 0.076 µM
15 | Cn1ncc(-c2ccncc2)c1-c1ccc(OCc2cc(OCCOCCF)c3ccccc3n2)cc1 | > 210 | 11.6 µM | > 210 | > 210 | 12.3 µM | > 210 | 50.1 µM | 66.4 µM | 0.00036 µM
16 | Cn1cc(-c2ccncc2)c(-c2ccc(OCc3cc(CCCF)c4ccccc4n3)cc2)n1 | > 210 | 0.38 µM | > 210 | > 210 | 0.46 µM | > 210 | 19.1 µM | 21.9 µM | 0.0018 µM
17 | Cn1ncc(-c2ccncc2)c1-c1ccc(OCc2cc(OCCF)c3ccccc3n2)cc1 | > 210 | 1.02 µM | > 210 | > 210 | 3.72 µM | > 210 | 5.61 µM | 3.77 µM | 0.00116 µM
18 | Cn1cc(-c2ccncc2)c(-c2ccc(OCc3cc(OCCOCCF)c4ccccc4n3)cc2)n1 | > 210 | 0.9 µM | > 210 | > 210 | 1.44 µM | > 210 | 16.2 µM | 22.9 µM | 0.00027 µM
19 | Cn1ncc(-c2ccncc2)c1-c1ccc(OCc2cc(OCCOCCOCCF)c3ccccc3n2)cc1 | > 210 | 7.31 µM | > 210 | > 210 | 8.36 µM | > 210 | 51.8 µM | 62.2 µM | 0.00047 µM
20 | Cn1cc(-c2ccncc2)c(-c2ccc(OCc3cc(CF)c4ccccc4n3)cc2)n1 | > 210 | 3.8 µM | > 210 | > 210 | 4.09 µM | > 210 | 5.68 µM | 7.71 µM | 0.00068 µM
21 | Cn1cc(-c2ccncc2)c(-c2ccc(OCc3cc(OCCOCCOCCOCCF)c4ccccc4n3)cc2)n1 | > 210 | 10.3 µM | > 210 | > 210 | 9.89 µM | > 210 | 29.6 µM | 144 µM | 0.00033 µM
22 | Cn1ncc(-c2ccncc2)c1-c1ccc(OCc2cc(-n3cc(CCF)nn3)c3ccccc3n2)cc1 | > 210 | 0.9 µM | > 210 | > 210 | 1.86 µM | > 210 | 16.2 µM | 0.81 µM | 0.00498 µM
